Assay results: ChEMBL document CHEMBL3352559, “Synthesis and pharmacological investigation of aralkyl diamine derivatives as potential triple reuptake inhibitors” (Eur J Med Chem, 2014)

What was measured:
[1] = Acute toxicity in KM mouse assessed as survival at 300 mg/kg, po up to 14 days (reference value: 100%); assay type: organism-based; design: dose 300 mg/kg, route oral; settings: in vivo
[2] = test system: Salmonella typhimurium; assay: Mutagenic activity in Salmonella typhimurium TA100 assessed as number of reversion mutation at 5000 ug/plate; assay type: toxicity, organism-based; settings: salmonella enterica subsp. enterica serovar typhimurium
Summary of the method: (§1)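 Ames reversion test in Salmonella typhimurium TA98 and TA100, with and without rat liver S9 metabolic activation. Compound was dissolved in DMSO and added at 3–5000 μg/plate. Each dose, vehicle and positive control was plated in triplicate, and revertant colonies were counted.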

[3] = test system: Salmonella typhimurium; assay: Mutagenic activity in Salmonella typhimurium TA100 assessed as number of reversion mutation at 100 ug/plate; assay type: toxicity, organism-based; settings: salmonella enterica subsp. enterica serovar typhimurium; summary of the method: as §1
[4] = species: Homo sapiens; assay: Displacement of [3H]GABA from GABA receptor (unknown origin) at 10 uM relative to control
Summary of the method: (§2)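 Outsourced CNS panel of 55 receptor binding assays run by Cerep. Compound tested at 10 μM, the default primary-binding concentration, with inhibition expressed relative to control. Inhibition above 50% taken as a significant effect.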

[5] = target: 5-hydroxytryptamine receptor 1A (Homo sapiens) (UniProt P08908); assay: Displacement of [3H]OHDPAT from human 5-HT1A receptor at 10 uM relative to control; summary of the method: as §2
Chain of 5-hydroxytryptamine receptor 1A (Homo sapiens) (P08908 whole entry): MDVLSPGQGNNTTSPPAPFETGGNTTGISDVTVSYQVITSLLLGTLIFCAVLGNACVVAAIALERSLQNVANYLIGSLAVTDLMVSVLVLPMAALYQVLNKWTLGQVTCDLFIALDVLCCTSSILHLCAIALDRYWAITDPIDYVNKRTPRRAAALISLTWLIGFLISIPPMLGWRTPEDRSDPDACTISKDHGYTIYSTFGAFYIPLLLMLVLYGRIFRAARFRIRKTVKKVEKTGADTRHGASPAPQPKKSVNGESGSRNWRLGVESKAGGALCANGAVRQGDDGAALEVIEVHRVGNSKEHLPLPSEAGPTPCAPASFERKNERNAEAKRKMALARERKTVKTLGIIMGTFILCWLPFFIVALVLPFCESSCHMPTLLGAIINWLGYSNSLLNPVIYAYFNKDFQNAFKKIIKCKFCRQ

[6] = Drug uptake in Sprague-Dawley rat plasma at 0.5 mg/kg iv after 2 hrs; assay type: ADME, organism-based; design: dose 0.5 mg/kg, route intravenous
Summary of the method: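 Male SD rats, fasted overnight until 6 h post-dose; single 0.5 mg/kg femoral-vein injection; blood drawn into heparin at 5, 15, 30 min, 1, 2 and 4 h; plasma stored at -40 °C; drug levels by LC/MS/MS; noncompartmental parameters.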

[7] = Oral bioavailability in Sprague-Dawley rat at 2 mg/kg; assay type: ADME, organism-based; settings: in vivo
[8] = target: Melanocortin receptor 4 (Homo sapiens) (UniProt P32245); assay: Displacement of [125I] NDP-alpha-MSH from human MC4 receptor at 10 uM relative to control; summary of the method: as §2
Chain of Melanocortin receptor 4 (Homo sapiens) (P32245 whole entry): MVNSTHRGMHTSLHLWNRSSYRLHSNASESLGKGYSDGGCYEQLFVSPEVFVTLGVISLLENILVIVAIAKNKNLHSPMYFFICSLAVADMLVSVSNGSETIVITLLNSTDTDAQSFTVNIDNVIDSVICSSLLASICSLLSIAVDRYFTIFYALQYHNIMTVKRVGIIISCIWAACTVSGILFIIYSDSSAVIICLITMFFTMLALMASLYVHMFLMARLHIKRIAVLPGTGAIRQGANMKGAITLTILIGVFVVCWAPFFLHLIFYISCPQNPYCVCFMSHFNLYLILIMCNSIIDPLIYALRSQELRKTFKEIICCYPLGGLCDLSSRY

[9] = target: 5-hydroxytryptamine receptor 2B (Homo sapiens) (UniProt P41595); assay: Displacement of [125I] (+/-)DOI from human 5-HT2B receptor at 10 uM relative to control; summary of the method: as §2
Chain of 5-hydroxytryptamine receptor 2B (Homo sapiens) (P41595 whole entry): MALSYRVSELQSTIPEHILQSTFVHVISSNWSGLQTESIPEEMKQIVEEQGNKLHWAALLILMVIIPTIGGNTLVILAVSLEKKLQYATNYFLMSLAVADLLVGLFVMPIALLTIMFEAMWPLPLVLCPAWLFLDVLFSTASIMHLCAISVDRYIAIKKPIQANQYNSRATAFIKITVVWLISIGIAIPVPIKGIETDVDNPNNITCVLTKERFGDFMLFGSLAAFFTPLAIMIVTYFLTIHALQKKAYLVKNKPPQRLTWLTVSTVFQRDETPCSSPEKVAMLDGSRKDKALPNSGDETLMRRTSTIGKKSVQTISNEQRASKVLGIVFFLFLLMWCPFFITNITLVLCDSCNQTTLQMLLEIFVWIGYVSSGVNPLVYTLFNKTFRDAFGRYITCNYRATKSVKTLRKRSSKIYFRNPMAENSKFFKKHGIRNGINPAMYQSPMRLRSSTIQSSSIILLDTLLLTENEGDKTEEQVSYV

[10] = target: Neuromedin-K receptor (Homo sapiens) (UniProt P29371); assay: Displacement of [3H]-SR142801 from human NK3 receptor at 10 uM relative to control; summary of the method: as §2
Chain of Neuromedin-K receptor (Homo sapiens) (P29371 whole entry): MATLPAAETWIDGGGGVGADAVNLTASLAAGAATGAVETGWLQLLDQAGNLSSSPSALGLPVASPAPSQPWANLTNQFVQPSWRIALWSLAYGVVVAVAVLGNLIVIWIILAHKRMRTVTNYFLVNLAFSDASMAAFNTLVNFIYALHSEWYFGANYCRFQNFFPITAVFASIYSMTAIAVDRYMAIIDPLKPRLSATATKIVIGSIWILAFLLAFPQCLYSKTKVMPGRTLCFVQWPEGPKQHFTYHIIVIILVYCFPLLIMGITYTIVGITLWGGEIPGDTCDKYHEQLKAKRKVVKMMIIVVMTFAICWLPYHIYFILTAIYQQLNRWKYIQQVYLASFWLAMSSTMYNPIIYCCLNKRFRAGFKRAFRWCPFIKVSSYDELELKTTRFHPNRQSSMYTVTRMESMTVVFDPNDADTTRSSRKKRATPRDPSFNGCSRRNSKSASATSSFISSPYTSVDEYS

[11] = species: Homo sapiens; assay: Inhibition of Kv channel (unknown origin) at 10 uM by [125I]alpha-dendrotoxin binding assay relative to control
Summary of the method: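 Radioligand binding was run at a contract laboratory as part of a 55-target CNS receptor panel. Test concentration was 10 μM. Inhibition of specific binding was expressed relative to control, and inhibition greater than 50% was taken as significant.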

[12] = target: Adenosine receptor A1 (Homo sapiens) (UniProt P30542); assay: Displacement of [3H]-DPCPX from human adenosine A1 receptor at 10 uM relative to control; summary of the method: as §2
Chain of Adenosine receptor A1 (Homo sapiens) (P30542 whole entry): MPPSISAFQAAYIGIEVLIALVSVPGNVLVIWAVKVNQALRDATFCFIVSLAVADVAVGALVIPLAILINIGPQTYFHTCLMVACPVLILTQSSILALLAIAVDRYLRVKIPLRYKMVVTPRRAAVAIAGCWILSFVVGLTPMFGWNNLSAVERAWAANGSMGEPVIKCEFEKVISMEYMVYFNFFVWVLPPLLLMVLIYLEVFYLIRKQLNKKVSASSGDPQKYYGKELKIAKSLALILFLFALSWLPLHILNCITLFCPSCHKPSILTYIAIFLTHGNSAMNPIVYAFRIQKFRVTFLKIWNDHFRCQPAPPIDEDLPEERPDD

[13] = Acute toxicity in KM mouse assessed as survival at 600 mg/kg, po up to 14 days (reference value: 100%); assay type: organism-based; design: dose 600 mg/kg, route oral; settings: in vivo
[14] = target: Sodium-dependent dopamine transporter (Homo sapiens, UniProt Q01959); assay: Inhibition of [3H]-DA uptake in human dopamine transporter expressed in HEK293 cells by scintillation counting; assay type: cell-based
[15] = Acute toxicity in KM mouse assessed as survival at 900 mg/kg, po up to 14 days (reference value: 100%); assay type: organism-based; design: dose 900 mg/kg, route oral; settings: in vivo
[16] = test system: Salmonella typhimurium; assay: Mutagenic activity in Salmonella typhimurium TA100 assessed as number of reversion mutation at 3 ug/plate; assay type: toxicity, organism-based; settings: salmonella enterica subsp. enterica serovar typhimurium; summary of the method: as §1
[17] = Ratio of drug level in Sprague-Dawley rat brain to plasma at 0.5 mg/kg iv after 2 hrs; assay type: ADME, organism-based; design: dose 0.5 mg/kg, route intravenous; settings: read-out: BPR
[18] = target: Muscarinic acetylcholine receptor M3 (Homo sapiens) (UniProt P20309); assay: Displacement of [3H]4-DAMP from human muscarinic M3 receptor at 10 uM relative to control; summary of the method: as §2
Chain of Muscarinic acetylcholine receptor M3 (Homo sapiens) (P20309 whole entry, looked up): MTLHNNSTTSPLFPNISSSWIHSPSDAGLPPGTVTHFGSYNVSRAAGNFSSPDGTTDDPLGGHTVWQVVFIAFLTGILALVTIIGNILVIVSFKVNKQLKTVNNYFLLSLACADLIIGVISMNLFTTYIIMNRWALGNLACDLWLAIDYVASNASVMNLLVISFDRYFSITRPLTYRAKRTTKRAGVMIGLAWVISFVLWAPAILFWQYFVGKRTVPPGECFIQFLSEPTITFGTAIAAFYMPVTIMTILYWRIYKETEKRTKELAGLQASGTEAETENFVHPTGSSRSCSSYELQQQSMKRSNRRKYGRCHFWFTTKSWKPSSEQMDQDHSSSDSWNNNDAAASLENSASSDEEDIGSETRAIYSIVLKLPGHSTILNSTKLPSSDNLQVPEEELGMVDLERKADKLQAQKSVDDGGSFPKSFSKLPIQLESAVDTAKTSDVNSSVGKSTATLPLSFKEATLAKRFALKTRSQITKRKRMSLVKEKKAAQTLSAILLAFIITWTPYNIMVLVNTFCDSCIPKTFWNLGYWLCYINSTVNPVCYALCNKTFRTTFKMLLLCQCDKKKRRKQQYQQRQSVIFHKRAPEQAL

[19] = AUC (0 to time) in Sprague-Dawley rat at 2 mg/kg, po; assay type: ADME, organism-based; design: dose 2 mg/kg, route oral; settings: plasma
Summary of the method: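 Male SD rats, fasted overnight until 6 h post-dose. PO group received single 2 mg/kg with heparinized blood sampled at 5, 15, 30 min, 1, 2, 4, 8, 24 h. IV group received single 0.5 mg/kg via femoral vein with sampling at 5, 15, 30 min, 1, 2, 4 h. Plasma stored at -40 °C, quantified by LC/MS/MS; 24 rats per group.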

[20] = Drug uptake in Sprague-Dawley rat brain at 0.5 mg/kg ip after 0.50 hrs
[21] = target: Substance-K receptor (Homo sapiens) (UniProt P21452); assay: Displacement of [125I]NKA from human NK2 receptor at 10 uM relative to control; summary of the method: as §2
Chain of Substance-K receptor (Homo sapiens) (P21452 whole entry): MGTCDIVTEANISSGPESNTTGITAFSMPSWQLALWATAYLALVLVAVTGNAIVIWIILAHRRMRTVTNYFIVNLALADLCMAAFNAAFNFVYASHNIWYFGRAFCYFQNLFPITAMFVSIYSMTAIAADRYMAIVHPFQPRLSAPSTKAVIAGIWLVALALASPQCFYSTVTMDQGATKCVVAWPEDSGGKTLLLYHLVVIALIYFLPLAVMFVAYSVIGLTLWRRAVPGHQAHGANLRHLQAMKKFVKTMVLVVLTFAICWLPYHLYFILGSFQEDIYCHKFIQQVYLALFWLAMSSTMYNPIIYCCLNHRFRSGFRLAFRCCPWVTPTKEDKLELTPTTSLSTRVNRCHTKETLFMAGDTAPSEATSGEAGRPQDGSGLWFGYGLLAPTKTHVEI

[22] = target: Delta-type opioid receptor (Homo sapiens) (UniProt P41143); assay: Displacement of [3H] DADLE from human delta opioid receptor at 10 uM relative to control; summary of the method: as §2
Chain of Delta-type opioid receptor (Homo sapiens) (P41143 whole entry): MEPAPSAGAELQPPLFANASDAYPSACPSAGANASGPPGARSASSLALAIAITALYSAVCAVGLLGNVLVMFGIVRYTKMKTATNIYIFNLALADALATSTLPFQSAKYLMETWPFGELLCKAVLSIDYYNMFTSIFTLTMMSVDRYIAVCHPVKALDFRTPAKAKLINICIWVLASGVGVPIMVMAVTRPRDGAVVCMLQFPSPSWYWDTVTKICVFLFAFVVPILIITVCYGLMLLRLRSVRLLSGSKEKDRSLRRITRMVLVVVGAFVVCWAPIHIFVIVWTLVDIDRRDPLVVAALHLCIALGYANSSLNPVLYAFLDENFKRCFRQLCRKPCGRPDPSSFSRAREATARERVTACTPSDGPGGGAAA

[23] = target: Beta-2 adrenergic receptor (Homo sapiens) (UniProt P07550); assay: Displacement of [3H]CGP-12177 from human beta2-adrenergic receptor at 10 uM relative to control; summary of the method: as §2
[24] = test system: Salmonella typhimurium; assay: Mutagenic activity in Salmonella typhimurium TA100 assessed as number of reversion mutation at 30 ug/plate; assay type: toxicity, organism-based; settings: salmonella enterica subsp. enterica serovar typhimurium; summary of the method: as §1
[25] = target: Vasopressin V1a receptor (Homo sapiens) (UniProt P37288); assay: Displacement of [3H]AVP from human V1a receptor at 10 uM relative to control; summary of the method: as §2
[26] = Clearance in Sprague-Dawley rat at 0.5 mg/kg, iv; settings: in vivo
[27] = Tmax in Sprague-Dawley rat at 2 mg/kg, po; assay type: ADME, organism-based; design: dose 2 mg/kg, route oral; settings: in vivo
[28] = target: D(1A) dopamine receptor (Homo sapiens) (UniProt P21728); assay: Displacement of [3H]SCH23390 from human dopamine D1 receptor at 10 uM relative to control; summary of the method: as §2
Chain of D(1A) dopamine receptor (Homo sapiens) (P21728 whole entry): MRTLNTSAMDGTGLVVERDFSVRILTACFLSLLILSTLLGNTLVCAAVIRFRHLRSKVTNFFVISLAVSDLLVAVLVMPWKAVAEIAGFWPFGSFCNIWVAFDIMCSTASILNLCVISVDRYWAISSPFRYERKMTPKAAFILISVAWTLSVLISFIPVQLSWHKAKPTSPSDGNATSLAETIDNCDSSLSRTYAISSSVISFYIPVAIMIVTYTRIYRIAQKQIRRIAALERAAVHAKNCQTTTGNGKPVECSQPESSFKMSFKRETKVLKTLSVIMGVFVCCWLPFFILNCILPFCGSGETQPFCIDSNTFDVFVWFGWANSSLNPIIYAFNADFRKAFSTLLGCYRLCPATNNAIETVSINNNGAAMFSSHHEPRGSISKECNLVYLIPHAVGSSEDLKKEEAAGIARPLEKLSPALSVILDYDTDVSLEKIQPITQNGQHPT

[29] = target: Kappa-type opioid receptor (Homo sapiens) (UniProt P41145); assay: Displacement of [3H]U69593 from human kappa opioid receptor at 10 uM relative to control
Chain of Kappa-type opioid receptor (Homo sapiens) (P41145 whole entry): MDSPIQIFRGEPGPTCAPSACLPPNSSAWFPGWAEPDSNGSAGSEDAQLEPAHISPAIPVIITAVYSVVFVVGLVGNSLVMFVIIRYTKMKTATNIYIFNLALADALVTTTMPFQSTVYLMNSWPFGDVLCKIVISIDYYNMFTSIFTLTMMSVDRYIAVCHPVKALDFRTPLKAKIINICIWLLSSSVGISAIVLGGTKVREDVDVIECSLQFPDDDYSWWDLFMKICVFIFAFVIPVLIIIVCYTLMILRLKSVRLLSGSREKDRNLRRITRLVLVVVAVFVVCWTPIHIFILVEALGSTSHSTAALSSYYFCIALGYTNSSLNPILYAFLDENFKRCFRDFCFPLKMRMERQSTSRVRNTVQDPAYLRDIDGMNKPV
Summary of the method: (§3)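 Outsourced CNS receptor panel (55 binding assays); compound tested at 10 μM in primary radioligand binding; specific binding inhibition expressed relative to control, with >50% inhibition taken as a significant effect.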

[30] = test system: Salmonella typhimurium; assay: Mutagenic activity in Salmonella typhimurium TA100 assessed as number of reversion mutation at 10 ug/plate; assay type: toxicity, organism-based; settings: salmonella enterica subsp. enterica serovar typhimurium; summary of the method: as §1
[31] = test system: Salmonella typhimurium; assay: Mutagenic activity in Salmonella typhimurium TA98 assessed as number of reversion mutation at 3 ug/plate; assay type: toxicity, organism-based; settings: salmonella enterica subsp. enterica serovar typhimurium; summary of the method: as §1
[32] = target: Adrenergic receptor alpha-1 (Homo sapiens) (UniProt P35348+P25100+P35368); assay: Displacement of [3H]prazosin from alpha1-adrenergic receptor (unknown origin) at 10 uM relative to control; summary of the method: as §3
[33] = Drug uptake in Sprague-Dawley rat brain at 0.5 mg/kg iv after 4 hrs; assay type: ADME, organism-based; design: dose 0.5 mg/kg, route intravenous; settings: read-out: Drug uptake
[34] = target: Nociceptin receptor (Homo sapiens) (UniProt P41146); assay: Displacement of [3H] nociceptin from human ORL1 receptor at 10 uM relative to control; summary of the method: as §2
Chain of Nociceptin receptor (Homo sapiens) (P41146 whole entry): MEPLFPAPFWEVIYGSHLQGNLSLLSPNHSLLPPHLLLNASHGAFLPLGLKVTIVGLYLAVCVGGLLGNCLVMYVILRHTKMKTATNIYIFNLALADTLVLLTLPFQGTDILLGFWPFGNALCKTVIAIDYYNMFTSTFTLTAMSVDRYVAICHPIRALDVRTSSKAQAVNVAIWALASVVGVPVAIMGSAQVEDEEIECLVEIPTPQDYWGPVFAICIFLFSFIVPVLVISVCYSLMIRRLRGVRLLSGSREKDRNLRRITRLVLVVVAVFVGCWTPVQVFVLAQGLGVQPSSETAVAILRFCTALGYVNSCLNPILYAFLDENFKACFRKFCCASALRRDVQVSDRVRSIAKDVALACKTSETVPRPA

[35] = Acute toxicity in KM mouse assessed as survival at 150 mg/kg, po up to 14 days (reference value: 100%); assay type: organism-based; design: dose 150 mg/kg, route oral; settings: in vivo

Q: Which results are given for `CN(C)CCC(c1ccc(Cl)c(Cl)c1)N1CCOCC1` (stereo not given)?
A: survival at 336 h [1]: 100%; Activity [2]: 77; Activity [3]: 74; inhibition [4]: 9.8%; inhibition [5]: -0.8%; concentration at 2 h [6]: 10.9 ng/mL; bioavailability [7]: 19.4%; inhibition [8]: 0.8%; inhibition [9]: 19.2%; inhibition [10]: -0.5%; inhibition [11]: -3.6%; inhibition [12]: 8.7%; survival at 336 h [13]: 80%; IC50 [14]: 247 nM; survival at 336 h [15]: 40%; Activity [16]: 87; Kp at 2 h [17]: 16.4; inhibition [18]: 20.6%; AUC [19]: 61 ng·h/mL; concentration at 0.5 h [20]: 549 ng/mL; inhibition [21]: -7%; inhibition [22]: -1.1%; inhibition [23]: 4.9%; Activity [24]: 75; inhibition [25]: 3.3%; clearance [26]: 100 mL/min/kg; Tmax [27]: 30 min; inhibition [28]: 2.2%; inhibition [29]: 11.2%; Activity [30]: 75; Activity [31]: 33; inhibition [32]: 2.6%; concentration at 4 h [33]: 42.2 ng/mL; inhibition [34]: 0.9%; survival at 336 h [35]: 100%
